The source of these data is ChEMBL document CHEMBL1123348, “Characterization of the neurotoxic potential of m-methoxy-MPTP and the use of its N-ethyl analogue as a means of avoiding exposure to a possible Parkinsonism-causing agent” (J Med Chem, 1986).

Common to all, as to type: functional, organism-based
Assay [1] deals with Mus musculus. Nature of the assay: Tested for the concentration of DOPAC (dihydroxyphenyl-acetic acid) in striatum of mouse brain one week after four daily injections at a dosage of 80 mg/kg. More on the design: dose 80 mg/kg. The method, boiled down:
(§1)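 Male CRL/CFW mice received subcutaneous injections daily for 4 days. Animals were killed 7 days after the last dose. Brains were removed rapidly, and striata were dissected, frozen on dry ice and stored at -15 °C until analysis of dopamine, DOPAC and HVA. Values are means ± standard errors for 6 mice/group.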

Assay [2] deals with Mus musculus. Briefly: Tested for the concentration of dopamine in striatum of mouse brain one week after four daily injections at 20 mg/kg dose. Also noted: dose 20 mg/kg. The method, boiled down:
as §1

Assay [3] has as its system Mus musculus. Nature of the assay: Tested for the concentration of HVA in striatum of mouse brain one week after four daily injections at a dosage of 80 mg/kg. More on the design: dose 80 mg/kg. In short, it runs like this: as §1
Assay [4] deals with Mus musculus. Briefly: Tested for the concentration of HVA in striatum of mouse brain one week after four daily injections at doses of 20 mg/kg. More on the design: dose 20 mg/kg. The method, boiled down: as §1
Assay [5] relates to Mus musculus. Nature of the assay: Tested for the concentration of dopamine in striatum of mouse brain one week after four daily injections at 80 mg/kg dose. More on the design: dose 80 mg/kg. In short, it runs like this: as §1
The test system of assay [6] is Mus musculus. Nature of the assay: Tested for the concentration of DOPAC (dihydroxyphenyl-acetic acid) in striatum of mouse brain one week after four daily injections at dose of 40 mg/kg. Also noted: dose 40 mg/kg. In short, it runs like this: as §1
The test system of assay [7] is Mus musculus. Nature of the assay: Tested for the concentration of HVA in striatum of mouse brain one week after four daily injections at dose of 40 mg/kg. Also noted: dose 40 mg/kg. The method, boiled down: as §1
The test system of assay [8] is Mus musculus. Briefly: Tested for the concentration of dopamine in striatum of mouse brain one week after four daily injections at 40 mg/kg dose. More on the design: dose 40 mg/kg. The method, boiled down: as §1
The test system of assay [9] is Mus musculus. Nature of the assay: Tested for the concentration of DOPAC (dihydroxyphenyl-acetic acid) in striatum of mouse brain one week after four daily injections at dose of 80 mg/kg. Also noted: dose 80 mg/kg. In short, it runs like this:
as §1

Assay [10] concerns Mus musculus. Briefly: Tested for the concentration of DOPAC (dihydroxyphenyl-acetic acid) in striatum of mouse brain one week after four daily injections at dose of 20 mg/kg. More on the design: dose 20 mg/kg. The method, boiled down:
as §1

Assay [11] concerns Mus musculus. Nature of the assay: Tested for the concentration of HVA in striatum of mouse brain one week after four daily injections at dose of 80 mg/kg. More on the design: dose 80 mg/kg. In short, it runs like this: as §1
In assay [12] the test system is Mus musculus. Briefly: Tested for the concentration of dopamine in striatum of mouse brain one week after four daily injections at 80 mg/kg of the compound. Also noted: dose 80 mg/kg. The method, boiled down: as §1
The test system of assay [13] is Mus musculus. Briefly: Tested for the concentration of HVA in striatum of mouse brain one week after four daily injections at dose of 20 mg/kg. Also noted: dose 20 mg/kg. In short, it runs like this:
as §1

Where “and” joins values, the source holds several entries; their conditions need not be identical. Equal values may be shown once.

`COc1cccc(C2=CCN(C)CC2)c1`: the Concentration worked out at 0.9 nM/g in the assay on Mus musculus [1]; 84.8 nM/g in the assay with Mus musculus [2]; 2.41 nM/g in the assay on Mus musculus [3]; 8.07 nM/g in the assay on Mus musculus [4]; 15.9 nM/g in the assay with Mus musculus [5]; 2.93 nM/g with Mus musculus [6]. The Concentration came out at 5.66 nM/g in the assay on Mus musculus [7]; 38.1 nM/g in the assay on Mus musculus [8]; 1.38 nM/g with Mus musculus [9]; 5.09 nM/g in the assay on Mus musculus [10]; 2.97 nM/g with Mus musculus [11]; 7.9 nM/g in the assay with Mus musculus [12].
Consider `CCN1CC=C(c2cccc(OC)c2)CC1`, for which the Concentration in the assay on Mus musculus [2] is 62.7 nM/g and 82.1 nM/g; in the assay with Mus musculus [4], 5.46 nM/g; in the assay on Mus musculus [13], 6.38 nM/g; in the assay on Mus musculus [10], 4.6 nM/g and 5.55 nM/g.
